Measured values taken from ChEMBL document CHEMBL2040734, “Benzothiazoles: search for anticancer agents” (2012).

Tests used:
Type in all cases: functional
[1] = test system: BT-549; experiment: Cytotoxicity against human BT549 cells assessed as cell growth at 0.01 uM after 48 hrs by sulforhodamine B assay; details: BT-549, 48 h, read-out: Activity
Method in brief: (§1)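 NCI-60 five-dose screen. Cells were grown in RPMI 1640 with 5% FBS and 2 mM L-glutamine and preincubated 24 h. Compound (DMSO stock) was tested at 0.01, 0.1, 1, 10 and 100 µM for 48 h at 37 °C. Cells were fixed in situ with cold TCA (final 10%) and stained with 0.4% SRB. A515 was read, and percent growth was calculated against time-zero and control plates.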

[2] = test system: SK-MEL-2; experiment: Cytotoxicity against human SK-MEL-2 cells assessed as cell growth at 0.1 uM after 48 hrs by sulforhodamine B assay; details: SK-MEL-2, 48 h, read-out: Activity
[3] = test system: OVCAR-5; experiment: Cytotoxicity against human OVCAR5 cells assessed as cell growth at 0.1 uM after 48 hrs by sulforhodamine B assay; details: OVCAR-5, 48 h, read-out: Activity
[4] = test system: IGROV-1; experiment: Cytotoxicity against human IGROV1 cells assessed as cell growth at 100 uM after 48 hrs by sulforhodamine B assay; details: IGROV-1, 48 h, read-out: Activity
[5] = test system: OVCAR-4; experiment: Cytotoxicity against human OVCAR4 cells assessed as cell growth at 100 uM after 48 hrs by sulforhodamine B assay; details: OVCAR-4, 48 h, read-out: Activity
[6] = test system: PC-3; experiment: Cytotoxicity against human PC3 cells assessed as cell growth at 100 uM after 48 hrs by sulforhodamine B assay; details: PC-3, 48 h, read-out: Activity
[7] = test system: TK-10; experiment: Cytotoxicity against human TK10 cells assessed as cell growth at 0.1 uM after 48 hrs by sulforhodamine B assay; details: TK-10, 48 h, read-out: Activity
[8] = Cytotoxicity against human Hs 578T cells assessed as cell growth at 100 uM after 48 hrs by sulforhodamine B assay; details: read-out: Activity
[9] = test system: T47D; experiment: Cytotoxicity against human T47D cells assessed as cell growth at 100 uM after 48 hrs by sulforhodamine B assay; details: read-out: Activity
[10] = test system: HCC 2998; experiment: Cytotoxicity against human HCC2998 cells assessed as cell growth at 1 uM after 48 hrs by sulforhodamine B assay; details: HCC 2998, 48 h, read-out: Activity
Method in brief: (§2)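 Five-dose NCI panel run at 0.01, 0.1, 1, 10 and 100 µM. Cells were in RPMI 1640 with 5% FBS and 2 mM L-glutamine, seeded at 5000–40,000 cells/well and pre-incubated 24 h. Drug was diluted from a DMSO stock into medium with 50 µg/ml gentamicin. Exposure was 48 h at 37 °C, 5% CO2. Cells were fixed with cold TCA and stained with 0.4% SRB, read at 515 nm. Percent growth came from time-zero, control and test absorbances.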

[11] = test system: SF-539; experiment: Cytotoxicity against human SF539 cells assessed as cell growth at 1 uM after 48 hrs by sulforhodamine B assay; details: SF-539, 48 h, read-out: Activity
[12] = test system: SNB-19; experiment: Cytotoxicity against human SNB19 cells assessed as cell growth at 1 uM after 48 hrs by sulforhodamine B assay; details: SNB-19, 48 h, read-out: Activity
[13] = test system: TK-10; experiment: Cytotoxicity against human TK10 cells assessed as cell growth at 1 uM after 48 hrs by sulforhodamine B assay; details: TK-10, 48 h, read-out: Activity
[14] = test system: BT-549; experiment: Cytotoxicity against human BT549 cells assessed as cell growth at 1 uM after 48 hrs by sulforhodamine B assay; details: BT-549, 48 h, read-out: Activity; method in brief: as §1
[15] = test system: EKVX; experiment: Cytotoxicity against human EKVX cells assessed as cell growth at 10 uM after 48 hrs by sulforhodamine B assay; details: read-out: Activity; method in brief: as §2
[16] = test system: MOLT-4; experiment: Cytotoxicity against human MOLT4 cells assessed as cell growth at 100 uM after 48 hrs by sulforhodamine B assay; details: MOLT-4, 48 h, read-out: Activity
[17] = test system: EKVX; experiment: Cytotoxicity against human EKVX cells assessed as cell growth at 100 uM after 48 hrs by sulforhodamine B assay; details: read-out: Activity; method in brief: as §2
[18] = test system: HOP-62; experiment: Cytotoxicity against human HOP62 cells assessed as cell growth at 100 uM after 48 hrs by sulforhodamine B assay; details: HOP-62, 48 h, read-out: Activity; method in brief: as §2
[19] = test system: NCI-H23; experiment: Cytotoxicity against human NCI-H23 cells assessed as cell growth at 100 uM after 48 hrs by sulforhodamine B assay; details: NCI-H23, 48 h, read-out: Activity
[20] = test system: COLO 205; experiment: Cytotoxicity against human COLO205 cells assessed as cell growth at 10 '-5 M after 48 hrs by sulforhodamine B assay; details: COLO 205, 48 h, read-out: Activity
Method in brief: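 Primary NCI-60 single-dose screen at 10 µM. Cells were grown in RPMI 1640 with 5% FBS and 2 mM L-glutamine and plated 24 h before drug addition. Compound was solubilized in DMSO, then exposed for 48 h at 37 °C under 5% CO2. Cells were TCA-fixed and stained with SRB, and absorbance was read at 515 nm. Growth was expressed relative to time-zero and untreated controls.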

[21] = test system: KM12; experiment: Cytotoxicity against human KM12 cells assessed as cell growth at 10 '-5 M after 48 hrs by sulforhodamine B assay; details: KM12, 48 h, read-out: Activity
[22] = test system: SR; experiment: Growth inhibition of human SR cells after 48 hrs by sulforhodamine B assay; details: for CC50: read-out: LC50 (the source's name)
Method in brief: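 Leukemia suspension lines were grown in RPMI 1640 with 5% FBS and 2 mM L-glutamine and plated at 5000–40,000 cells/well with 24 h preincubation. They were treated at 0.01, 0.1, 1, 10 and 100 µM (DMSO stock) for 48 h at 37 °C. Settled cells were fixed with 80% TCA (16% final) and stained with 0.4% SRB in 1% acetic acid, then read at 515 nm. GI50 was calculated against time-zero and control wells.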

[23] = test system: EKVX; experiment: Growth inhibition of human EKVX cells after 48 hrs by sulforhodamine B assay
Method in brief: (§3)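 Adherent NCI-60 lines were grown in RPMI 1640 with 5% FBS and 2 mM L-glutamine, plated at 5000–40,000 cells/well and preincubated 24 h. They were then exposed to five concentrations (0.01–100 µM, from a DMSO stock) for 48 h at 37 °C, 5% CO2. Cells were fixed with cold TCA (10% final, 60 min, 4 °C) and stained with 0.4% SRB. Dye was solubilized in 10 mM Tris base and A515 read. GI50 was derived from time-zero, control and treated absorbances.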

[24] = test system: SF-268; experiment: Growth inhibition of human SF268 cells after 48 hrs by sulforhodamine B assay; details: SF-268, 48 h; method in brief: as §3
[25] = test system: HCT-15; experiment: Cytotoxicity against human HCT15 cells assessed as cell growth at 0.01 uM after 48 hrs by sulforhodamine B assay; details: HCT-15, 48 h, read-out: Activity; method in brief: as §2
[26] = test system: U-251; experiment: Cytotoxicity against human U251 cells assessed as cell growth at 0.01 uM after 48 hrs by sulforhodamine B assay; details: U-251, 48 h, read-out: Activity
[27] = test system: SK-MEL-5; experiment: Cytotoxicity against human SK-MEL-5 cells assessed as cell growth at 0.01 uM after 48 hrs by sulforhodamine B assay; details: SK-MEL-5, 48 h, read-out: Activity

Structure (SMILES) | growth at 0.01 µM [1] [%] | growth at 0.1 µM [2] [%] | growth at 0.1 µM [3] [%] | growth at 100 µM [4] [%] | growth at 100 µM [5] [%] | growth at 100 µM [6] [%] | growth at 0.1 µM [7] [%] | growth at 100 µM [8] [%] | growth at 100 µM [9] [%] | growth at 1 µM [10] [%] | growth at 1 µM [11] [%] | growth at 1 µM [12] [%] | growth at 1 µM [13] [%] | growth at 1 µM [14] [%] | growth at 10 µM [15] [%] | growth at 100 µM [16] [%] | growth at 100 µM [17] [%] | growth at 100 µM [18] [%] | growth at 100 µM [19] [%] | growth at 10 µM [20] [%] | further results
Cc1ccc2nc(Nc3c(C)cccc3C)sc2c1 | 98 | 99 | 106 | 33 | 77 | 56 | 94 | 27 | 46 | 70 | 76 | 61 | 82 | 63 | 39 | 86 | 53 | 10 | 65 | 32.2 | growth at 10 µM [21]: 11.1%; GI50 [22]: 0.412 µM; TGI [22]: > 100 µM; CC50 [22]: > 100 µM; LC50 [23]: > 100 µM; TGI [23]: > 100 µM; GI50 [24]: 29.3 µM; LC50 (concentration killing 50% of the starting cells) [24]: > 100 µM; TGI [24]: > 100 µM; growth at 0.01 µM [25]: 95%; growth at 0.01 µM [26]: 97%; growth at 0.01 µM [27]: 95%
Clc1cccc(Cl)c1Nc1nc2cccc(Cl)c2s1 | 102 | 88 | 92 | -55 | -87 | -74 | 94 | -17 | -64 | 70 | 77 | 68 | 59 | 79 | -89 | -23 | -73 | -75 | -58 | -90 | growth at 10 µM [21]: -68.5%; GI50 [22]: 1.03 µM; TGI [22]: 3.24 µM; CC50 [22]: > 100 µM; GI50 [23]: 0.299 µM; LC50 [23]: 4.26 µM; TGI [23]: 1.4 µM; GI50 [24]: 1.2 µM; LC50 (concentration killing 50% of the starting cells) [24]: 5.66 µM; TGI [24]: 2.61 µM; growth at 0.01 µM [25]: 93%; growth at 0.01 µM [26]: 104%; growth at 0.01 µM [27]: 94%
